From the RNAGym collection of RNA variant scans (doi:10.1126/science.aae0568)
This sample holds only a part of the variants without activity.

B1: tRNA (parent)
chain: GUUCCGUUGGCGUAAUGGUAACGCGUCUCCCUCCUAAGGAGAAGACUGCGGGUUCGAGUCCCGUACGGAACG

Variants of: B1
Experiment: yeast fitness relative to wild type (ratio to wild type); higher = fitter; tRNA-Arg(CCU), competitive growth, 37 C, YPD
Method in brief: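 The tRNA-Arg(CCU) gene variants were made by chemical synthesis with a 3% per-site mutation rate at 69 sites and inserted at the native genomic locus of Saccharomyces cerevisiae. After pooling, the strains were competed in YPD at 37°C for 24 hours in six parallel replicates. Gene amplicons from the start population and each end population were read by 100-nucleotide paired-end sequencing, and Darwinian fitness relative to wild type was taken from genotype frequency changes. Genotypes needed ≥ 100 starting reads, and estimates < 0.5 were set to 0.5.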

Compared with GUUCCGUUGGCGUAAUGGUAACGCGUCUCACUCCUAAGGAGAAGACUGAGGGUUCGUGUCCCGUACGGAGCG, GUUCCGUUGGCGUAAUGGUAACGCGUCUCAUUCCUAAGGAGAAGACUGCGGGUUCGAGUCCCGUAUGGUACG is lower in yeast fitness: 0.509 for the first, no more than 0.5 for the second.

First: GUUCCGUUGGCGUAAUGGUAACGCGUCUCACUCCUAAGGAGAAGACUGCAGGUUCGAGUCCCGUACGGCACG
Second: GUUCCGUUGGCGUAAUGGUAACGCGUCUCACUCCUAAGGAGAAGACUGCAGGUUCAAGUCCCGUACGGAACG
The yeast fitness of the first is lower: 0.675 for the first, 0.742 for the second.

First: GUUCCGUUGGCGUAAUGGUAACGCGUCUCACUCCUAAGGAGAAGACUGCCGGUUCGAGUCCCGUACGGUACG
Second: GUUCCGUUGGCGUAAUGGUAACGCGUCUCACUCCUAAGGAGAAGACUGCGGGUUCGACUCCCGUACGGAACG
The yeast fitness of the first is lower: no more than 0.5 for the first, 1 for the second.

Going from GUUCCGUUGGCGUAAUGGUAACGCGUCUCACUCCUAAGGAGAAGAUUGCGGCUUCGAGUCCCGUAUGGAACG to GUUCCGUUGGCGUAAUGGUAACGCGUCUCAUUCCUAAGGAGCAGACUGCGGGUUCGAGUCCCGUACGGAACG, the yeast fitness rises from no more than 0.5 to 0.943.

Compared with GUUCCGUUGGCGUAAUGGUAACGCGUCUCAUUCCUAAGGAGAAGCCUGCGGGUUGGAGUCCCGUACGGAACG, GUUCCGUUGGCGUAAUGGUAACGCGUCUCAUUCCUAAGGAGAAGCCUGUGGGUUGGAGUCCCGUACGGAACG is lower in yeast fitness: 0.522 for the first, no more than 0.5 for the second.

Going from GUUCCGUUGGCGUAAUGGUAACGCGUCUCACUCCUAAGAAGAAGACAGCGGGUUCGAGUCCCCUACGGAACG to GUUCCGUUGGCGUAAUGGUAACGCGUCUCACUCCUAAAGAGUAGACUGCGGGUUCGAGUCCCGUACGGAACG, the yeast fitness falls from 0.528 to no more than 0.5.

Going from GUUCCGUUGGCGUAAUGGUAACGCGUCUCACUCCUAAGGAGAAGACUGCGGGUUCGACUCCCAUACGGAACG to GUUCCGUUGGCGUAAUGGUAACGCGUCUCACUCCUAAGGAGAAGACUGCGGGUUGGAGUCCCGUACGGAACG, the yeast fitness rises from no more than 0.5 to 0.596.

Compared with GUUCCGUUGGCGUAAUGGUAACGCGUCUCACUCCUAAGGAGAAGACUGCGGGUUUGAGUCCCGUACGGAACG, GUUCCGUUGGCGUAAUGGUAACGCGUCUCACUCCUAAGGAGAAGACUGCGAACUCAAGUCGCGUACGGAACG is lower in yeast fitness: 0.686 for the first, no more than 0.5 for the second.

First: GUUCCGUUGGCGUAAUGGUAACGCGUCUCACUCCUAAGGAGAAGACUGCGGGUUCGAGUCCCGUACGACACG
Second: GUUCCGUUGGCGUAAUGGUAACGCGUCUCACUCCUAAGGAGAAGAUUGCGGCUUCGAGUCCCGUACGGAACG
The yeast fitness of the first is higher: 0.629 for the first, 0.568 for the second.

Going from GUUCCGUUGGCGUAAUGGUAACGCGUCUCACUCCUAAGCAGAAGACUGCGGGUUCGAGUCCCGUACGGAACG to GUUCCGUUGGCGUAAUGGUAACGCGUCUCACUCCUAAGGAGAACACUGCGGGUUCGAGACCCGUACGGUACG, the yeast fitness falls from 0.656 to 0.65.

Compared with GUUCCGUUGGCGUAAUGGUAACGCGUCUCACUCCUAAGGACAAGACUGCGGGUUCGAGUCCCGUACGGCACG, GUUCCGUUGGCGUAAUGGUAACGCGUCUCACUCUUAAGGAGAAGACUGCGGGUUCGACUCCCGUACGGAACG is lower in yeast fitness: 0.598 for the first, no more than 0.5 for the second.

First: GUUCCGUUGGCGUAAUGGUAACGCGUCUCACUCCUAAAGAGAAGACUGCGGGUUAGAGUCCCGUCCGGAACG
Second: GUUCCGUUGGCGUAAUGGUAACGCGUCUCACUCCUAAGGAGAAGACUGCAGGUUCGAGUCCCGUACAGAACG
The yeast fitness of the first is higher: 0.58 for the first, 0.543 for the second.

First: GUUCCGUUGGCGUAAUGGUAACGCGUCUCACUCCUAAGGAGAAGACUGCAGGUUCGAGUCCCGUACGGAACG
Second: GUUCCGUUGGCGUAAUGGUAACGCGUCUCACUGCUAAGGAGAAGUCUGCGGGUUCGAGCCCCGUACGGAACG
The yeast fitness of the first is higher: 0.677 for the first, 0.543 for the second.

Compared with GUUCCGUUGGCGUAAUGGUAACGCGUCUCACUCCUAAGGAGAAGACUGCGGGUUGGCGUCCGGUACGCAACG, GUUCCGUUGGCGUAAUGGUAACGCGUCUCACUCCUAAGGAGAAACCUGCGGGUUCGAGUCCCGUACGGAACG is lower in yeast fitness: 0.513 for the first, no more than 0.5 for the second.

Going from GUUCCGUUGGCGUAAUGGUAACGCGUCUCACUCCUAAGGAGAAGACUGCGGGUUCGAGUGCCGUACGGAACG to GUUCCGUUGGCGUAAUGGUAACGCGUCUCACUCCUAAGGAGAAGACUGCGGGUUCGAGUUCCGUACGGAACG, the yeast fitness rises from 0.635 to 0.727.

GUUCCGUUGGCGUAAUGGUAACGCGUCUCACUCGUAAGGAGAAGUCUGCGGGUUCGAGUCCCGUACGGAACG and GUUCCGUUGGCGUAAUGGUAACGCGUCUCACUCGUAAGGAGAAGACUGCGGGUUCGAGUCCCGUUCGGAACG cannot be ordered by yeast fitness: no more than 0.5 for the first, no more than 0.5 for the second.

GUUCCGUUGGCGUAAUGGUAACGCGUCUCACUCCUAAGGAGAAGACUGCGGGUUCGAGUCCCUAACGGAACG and GUUCCGUUGGCGUAAUGGUAACGCGUCUCACUCCUAAGGAGAAGAAUGCGGGUUCAAGUCCCGUACGGUACG cannot be ordered by yeast fitness: no more than 0.5 for the first, no more than 0.5 for the second.

First: GUUCCGUUGGCGUAAUGGUAACGCGUCUCACUCCUAAGGAGAAGACUGCGGGUUCGAGUCCCAUACGGAACG
Second: GUUCCGUUGGCGUAAUGGUAACGCGUCUCACUCCUAAGGAGAACACUGCGGGUUCGAGUCCCGUACGGAACG
The yeast fitness of the first is higher: 0.83 for the first, 0.795 for the second.

For GUUCCGUUGGCGUAAUGGUAACGCGUCUCACUACUAAGGAGAAGACUGCGGGUUCGAGUCCAGUACGGAACG, the yeast fitness was no more than 0.5.
